Test results reported in ChEMBL document CHEMBL4052657, “Design, synthesis and biological evaluation of sulfonamide-substituted diphenylpyrimidine derivatives (Sul-DPPYs) as potent focal adhesion kinase (FAK) inhibitors with antitumor activity” (Bioorg Med Chem, 2017).

Legend:
[1] = tested on: Ramos; test: Antiproliferative activity against human Ramos cells after 72 hrs by CCK8 assay; format: functional, cell-based
In short: (§1)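 Cells in RPMI-1640 with 10% FBS and 1% penicillin-streptomycin, 37 °C, 5% CO2. Seeded at 3,000 to 5,000 cells/well and grown one day, then exposed to compound for 72 h at 1.25 to 40 µmol/L, five replicates per concentration. CCK-8 read-out is absorbance at 450 nm. Dose-response curves used five concentrations. IC50 is the mean of at least three separate experiments.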

[2] = tested on: ASPC1; test: Antiproliferative activity against human AsPC1 cells after 72 hrs by CCK8 assay; conditions: ASPC1, 72 h
[3] = tested on: L02; test: Antiproliferative activity against human LO2 cells after 72 hrs by CCK8 assay; conditions: L02, 72 h
[4] = tested on: NCI-H1975; test: Antiproliferative activity against gefitinib-resistant human NCI-H1975 cells harboring FAK after 72 hrs by CCK8 assay; format: functional, cell-based; conditions: NCI-H1975, 72 h; in short: as §1
[5] = tested on: PANC-1; test: Antiproliferative activity against human PANC1 cells after 72 hrs by CCK8 assay; conditions: PANC-1, 72 h
[6] = tested on: BXPC-3; test: Antiproliferative activity against human BxPC3 cells after 72 hrs by CCK8 assay; conditions: BXPC-3, 72 h
[7] = tested on: ASPC1; test: Antiproliferative activity against human AsPC1 cells assessed as cell viability at 1.25 uM after 72 hrs by CCK8 assay (reference value: 96.9%); format: functional; conditions: ASPC1, 72 h, read-out: Activity
[8] = tested on: ASPC1; test: Antiproliferative activity against human AsPC1 cells assessed as cell viability at 5 uM after 48 hrs by CCK8 assay (reference value: 98.6%); format: functional; conditions: ASPC1, 48 h, read-out: Activity
[9] = tested on: ASPC1; test: Induction of apoptosis in human AsPC1 cells assessed as early apoptotic cells at 1 uM after 72 hrs by Annexin-V-FITC/propidium iodide staining based flow cytometry relative to control; format: functional
In short: (§2)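 AsPC-1 cells at 2 to 5 ×10⁵ cells/well were treated for 72 h with DMSO solvent control or compound at 1, 5 or 10 µM in medium with 5% FBS. Cells were then […], stained with annexin V-FITC/propidium iodide and analysed by flow cytometry.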

[10] = tested on: ASPC1; test: Induction of apoptosis in human AsPC1 cells assessed as necrotic cells at 1 uM after 72 hrs by Annexin-V-FITC/propidium iodide staining based flow cytometry relative to control; format: functional; in short: as §2
[11] = tested on: ASPC1; test: Antiproliferative activity against human AsPC1 cells assessed as cell viability at 10 uM after 24 hrs by CCK8 assay relative to control; format: functional; conditions: ASPC1, 24 h, read-out: Activity
[12] = tested on: ASPC1; test: Induction of apoptosis in human AsPC1 cells assessed as early apoptotic cells at 5 uM after 72 hrs by Annexin-V-FITC/propidium iodide staining based flow cytometry relative to control; format: functional; in short: as §2
[13] = tested on: ASPC1; test: Induction of apoptosis in human AsPC1 cells assessed as late apoptotic cells at 10 uM after 72 hrs by Annexin-V-FITC/propidium iodide staining based flow cytometry relative to control; format: functional; in short: as §2
[14] = tested on: ASPC1; test: Induction of apoptosis in human AsPC1 cells assessed as necrotic cells at 10 uM after 72 hrs by Annexin-V-FITC/propidium iodide staining based flow cytometry relative to control; format: functional; in short: as §2
[15] = tested on: ASPC1; test: Antiproliferative activity against human AsPC1 cells assessed as cell viability at 1.25 uM after 24 hrs by CCK8 assay relative to control; format: functional; conditions: ASPC1, 24 h, read-out: Activity
[16] = tested on: ASPC1; test: Induction of apoptosis in human AsPC1 cells after 72 hrs by Annexin-V-FITC/propidium iodide staining based flow cytometry; format: functional, cell-based; in short: as §2
[17] = tested on: PANC-1; test: Antiproliferative activity against human PANC1 cells assessed as cell viability at 0.5 uM after 72 hrs by CCK8 assay (reference value: 97.5%); format: functional; conditions: PANC-1, 72 h, read-out: Activity
[18] = tested on: ASPC1; test: Antiproliferative activity against human AsPC1 cells assessed as cell viability at 5 uM after 24 hrs by CCK8 assay relative to control; format: functional; conditions: ASPC1, 24 h, read-out: Activity
[19] = tested on: PANC-1; test: Antiproliferative activity against human PANC1 cells assessed as cell viability at 8 uM after 48 hrs by CCK8 assay (reference value: 99%); format: functional; conditions: PANC-1, 48 h, read-out: Activity
[20] = tested on: PANC-1; test: Antiproliferative activity against human PANC1 cells assessed as cell viability at 2 uM after 48 hrs by CCK8 assay (reference value: 99%); format: functional; conditions: PANC-1, 48 h, read-out: Activity
[21] = tested on: ASPC1; test: Induction of apoptosis in human AsPC1 cells assessed as late apoptotic cells at 5 uM after 72 hrs by Annexin-V-FITC/propidium iodide staining based flow cytometry relative to control; format: functional; in short: as §2
[22] = tested on: ASPC1; test: Induction of apoptosis in human AsPC1 cells assessed as early apoptotic cells at 10 uM after 72 hrs by Annexin-V-FITC/propidium iodide staining based flow cytometry relative to control; format: functional; in short: as §2
[23] = tested on: ASPC1; test: Antiproliferative activity against human AsPC1 cells assessed as cell viability at 5 uM after 72 hrs by CCK8 assay (reference value: 96.9%); format: functional; conditions: ASPC1, 72 h, read-out: Activity
[24] = tested on: ASPC1; test: Antiproliferative activity against human AsPC1 cells assessed as cell viability at 10 uM after 48 hrs by CCK8 assay (reference value: 98.6%); format: functional; conditions: ASPC1, 48 h, read-out: Activity
[25] = tested on: ASPC1; test: Induction of apoptosis in human AsPC1 cells assessed as viable cells at 10 uM after 72 hrs by Annexin-V-FITC/propidium iodide staining based flow cytometry relative to control; format: functional; conditions: ASPC1, 72 h, read-out: Activity; in short: as §2
[26] = tested on: PANC-1; test: Antiproliferative activity against human PANC1 cells assessed as cell viability at 2 uM after 24 hrs by CCK8 assay relative to control; format: functional; conditions: PANC-1, 24 h, read-out: Activity
[27] = tested on: PANC-1; test: Antiproliferative activity against human PANC1 cells assessed as cell viability at 2 uM after 72 hrs by CCK8 assay (reference value: 97.5%); format: functional; conditions: PANC-1, 72 h, read-out: Activity
[28] = tested on: PANC-1; test: Antiproliferative activity against human PANC1 cells assessed as cell viability at 0.5 uM after 48 hrs by CCK8 assay (reference value: 99%); format: functional; conditions: PANC-1, 48 h, read-out: Activity
[29] = tested on: ASPC1; test: Induction of apoptosis in human AsPC1 cells assessed as late apoptotic cells at 1 uM after 72 hrs by Annexin-V-FITC/propidium iodide staining based flow cytometry relative to control; format: functional; in short: as §2
[30] = tested on: PANC-1; test: Antiproliferative activity against human PANC1 cells assessed as cell viability at 8 uM after 72 hrs by CCK8 assay (reference value: 97.5%); format: functional; conditions: PANC-1, 72 h, read-out: Activity
[31] = tested on: PANC-1; test: Antiproliferative activity against human PANC1 cells assessed as cell viability at 0.5 uM after 24 hrs by CCK8 assay relative to control; format: functional; conditions: PANC-1, 24 h, read-out: Activity
[32] = tested on: ASPC1; test: Induction of apoptosis in human AsPC1 cells assessed as viable cells at 1 uM after 72 hrs by Annexin-V-FITC/propidium iodide staining based flow cytometry relative to control; format: functional; conditions: ASPC1, 72 h, read-out: Activity; in short: as §2
[33] = tested on: ASPC1; test: Antiproliferative activity against human AsPC1 cells assessed as cell viability at 1.25 uM after 48 hrs by CCK8 assay (reference value: 98.6%); format: functional; conditions: ASPC1, 48 h, read-out: Activity
[34] = tested on: ASPC1; test: Induction of apoptosis in human AsPC1 cells assessed as necrotic cells at 5 uM after 72 hrs by Annexin-V-FITC/propidium iodide staining based flow cytometry relative to control; format: functional; in short: as §2
[35] = tested on: PANC-1; test: Antiproliferative activity against human PANC1 cells assessed as cell viability at 8 uM after 24 hrs by CCK8 assay relative to control; format: functional; conditions: PANC-1, 24 h, read-out: Activity
[36] = tested on: ASPC1; test: Antiproliferative activity against human AsPC1 cells assessed as cell viability at 10 uM after 72 hrs by CCK8 assay (reference value: 96.9%); format: functional; conditions: ASPC1, 72 h, read-out: Activity
[37] = tested on: ASPC1; test: Induction of apoptosis in human AsPC1 cells assessed as viable cells at 5 uM after 72 hrs by Annexin-V-FITC/propidium iodide staining based flow cytometry relative to control; format: functional; conditions: ASPC1, 72 h, read-out: Activity; in short: as §2

CNC(=O)c1ccccc1Nc1nc(Nc2ccc(NS(=O)(=O)c3ccc(F)cc3)c(OC)c2)ncc1Cl
IC50 [1]: 24.6 µM
IC50 [2]: 6.69 µM
IC50 [3]: 19.7 µM
IC50 [4]: 12.9 µM
IC50 [5]: 5.7 µM
IC50 [6]: 31.6 µM

CNC(=O)c1ccccc1Nc1nc(Nc2ccc(NS(=O)(=O)c3ccc(C)cc3)c(OC)c2)ncc1Cl
IC50 [1]: 12.1 µM
IC50 [2]: 10.1 µM
IC50 [3]: > 40 µM
IC50 [4]: 8.5 µM
IC50 [5]: > 40 µM
IC50 [6]: 22.5 µM

CNC(=O)c1ccccc1Nc1nc(Nc2ccc(NS(=O)(=O)c3ccc(C)cc3)cc2)ncc1Cl
IC50 [1]: 6.17 µM
IC50 [2]: 1.55 µM
IC50 [3]: 28.7 µM
IC50 [4]: 7.07 µM
IC50 [5]: 2.76 µM
IC50 [6]: 19.4 µM

CNC(=O)c1ccccc1Nc1nc(Nc2ccc(N3CCOCC3)cc2OC)ncc1Cl
IC50 [2]: 6.73 µM
IC50 [3]: 5.37 µM
IC50 [5]: > 20 µM
IC50 [6]: 1.03 µM

CNC(=O)c1ccccc1Nc1nc(Nc2ccc(NS(=O)(=O)c3ccc(OC)cc3)c(C)c2)ncc1Cl
IC50 [1]: 4.61 µM
IC50 [2]: 1.78 µM
IC50 [3]: 2.88 µM
IC50 [4]: 4.89 µM
IC50 [5]: 0.03 µM
IC50 [6]: 10.6 µM

CNC(=O)c1ccccc1Nc1nc(Nc2ccc(Oc3ccc(NS(C)(=O)=O)cc3)cc2)ncc1Cl
IC50 [1]: 19.8 µM
IC50 [2]: 2.75 µM
IC50 [3]: 16.5 µM
IC50 [4]: 6.29 µM
IC50 [5]: 3.61 µM
IC50 [6]: 14.2 µM

CNC(=O)c1ccccc1Nc1nc(Nc2ccc(NS(=O)(=O)c3ccc(OC)cc3)cc2)ncc1Cl
IC50 [1]: 9.1 µM
IC50 [2]: 3.49 µM
IC50 [3]: 8.37 µM
IC50 [4]: 4.28 µM
IC50 [5]: 1.8 µM
IC50 [6]: 24.1 µM

CNC(=O)c1ccccc1Nc1nc(Nc2ccc(Oc3ccc(NS(=O)(=O)C(F)(F)F)cc3)cc2)ncc1Cl
IC50 [1]: 14.4 µM
IC50 [2]: 2.39 µM
IC50 [3]: 3.37 µM
IC50 [4]: 4.1 µM
IC50 [5]: 1.75 µM
IC50 [6]: 5.86 µM

Nc1ccn([C@@H]2O[C@H](CO)[C@@H](O)C2(F)F)c(=O)n1 [GEMCITABINE]
IC50 [1]: > 10 µM
IC50 [2]: 26.8 µM
IC50 [3]: > 20 µM
IC50 [4]: > 10 µM
IC50 [5]: 30.4 µM
IC50 [6]: 20.2 µM

CNC(=O)c1ccccc1Nc1nc(Nc2ccc(NS(=O)(=O)c3ccc(C)cc3)c(C)c2)ncc1Cl
IC50 [1]: 20.3 µM
IC50 [2]: 2.32 µM
IC50 [3]: 27.5 µM
IC50 [4]: 9.56 µM
IC50 [5]: 2.99 µM
IC50 [6]: 23.1 µM

CNC(=O)c1ccccc1Nc1nc(Nc2ccc(NS(=O)(=O)c3ccc(F)cc3)cc2)ncc1Cl
viability at 1.25 µM [7]: 52%
viability at 5 µM [8]: 76%
Activity [9]: 28.5%
Activity [10]: 0.6%
viability at 10 µM [11]: 52%
Activity [12]: 21.8%
Activity [13]: 62.9%
IC50 [1]: 2.18 µM
IC50 [2]: 3.92 µM
Activity [14]: 0.6%
viability at 1.25 µM [15]: 90%
Activity [16]: Dose-dependent effect
viability at 0.5 µM [17]: 45.9%
viability at 5 µM [18]: 79.4%
viability at 8 µM [19]: 21.3%
IC50 [3]: 11.5 µM
viability at 2 µM [20]: 39.3%
Activity [21]: 53.1%
Activity [22]: 24.4%
viability at 5 µM [23]: 49.1%
viability at 10 µM [24]: 47.1%
viability at 10 µM [25]: 12.1%
viability at 2 µM [26]: 68.8%
viability at 2 µM [27]: 36.2%
viability at 0.5 µM [28]: 53.3%
Activity [29]: 27.3%
IC50 [4]: 3.71 µM
IC50 [5]: 0.53 µM
viability at 8 µM [30]: 17.2%
viability at 0.5 µM [31]: 71.6%
viability at 1 µM [32]: 43.6%
viability at 1.25 µM [33]: 79.4%
Activity [34]: 1.1%
viability at 8 µM [35]: 42.8%
viability at 10 µM [36]: 23.9%
IC50 [6]: 6.92 µM
viability at 5 µM [37]: 24%
